Published values pooled from the literature.
Protocols differ between the studies behind these lines.
Target: Serine/threonine-protein kinase MARK2 (MARK2, Homo sapiens, UniProt Q7KZI7)

CN(C)c1nccc(-c2cnc3ncccn23)n1  remaining binding (binding; 1 µM): 100%
c1cncc(-c2cccc(Nc3nccc(NC4CCCCC4)n3)c2)c1  remaining binding (binding, competition with immobilised ligand; 10 µM): 81%
CS(=O)(=O)NCC[C@H](NC(=O)c1cncc2c1cnn2-c1ccc(F)cc1)c1ccnc(S(C)(=O)=O)c1  remaining binding (cell-free assay, competition with immobilised ligand; 1 µM): 75%
O=C(c1ccc(Nc2nccc(-c3cc4ccccc4s3)n2)cc1)N1CCC(N2CCCC2)CC1  remaining binding (binding, competition with immobilised ligand; 1 µM): 91%
C=CC(=O)N1CCC(C(=O)NCC(=O)N2CCN(c3nc(-c4cnc(N)nc4C(F)F)nc(N4CCOCC4)n3)CC2)CC1  remaining binding (binding, competition with immobilised ligand; 1 µM): 90%
CN(c1nccc(-c2cnn3ncccc23)n1)C1CC1  remaining binding (binding; 1 µM): 100%
CO[C@@H](C)c1c(Nc2ccc([C@@H](N(C)C(=O)C3CCS(=O)(=O)CC3)C(F)(F)F)cc2)cnc2cc(Cl)nn12  remaining binding (cell-free assay, competition with immobilised ligand; 1 µM): 100%
c1cnn2ncc(-c3ccnc(N4CCC45COC5)n3)c2c1  remaining binding (binding; 1 µM): 63%
COc1cnc(Nc2cccc(S(N)(=O)=O)c2)nc1N1CCN(c2ccccc2)CC1  remaining binding (binding, competition with immobilised ligand; 1 µM): 88%
O=C(c1ccc(Nc2ncc(Cl)c(-c3ccc(Cl)s3)n2)cc1)N1CCC(N2CCCC2)CC1  remaining binding (binding, competition with immobilised ligand; 1 µM): 69%
COc1ccc2cc(OCC3(C(=O)O)CN(C(=O)c4ccc(F)cc4)C3)ccc2c1  remaining binding (cell-free assay, competition with immobilised ligand; 1 µM): 91%
O=C(c1ccc(Nc2ncc(Cl)c(-c3cc4ccccc4s3)n2)cc1)N1CCC(N2CCCC2)CC1  remaining binding (binding, competition with immobilised ligand; 1 µM): 80%
C[C@H](NC(=O)c1cnc2n1[C@](C)(Cc1ccc(C#N)cc1)C(=O)N2c1cc(Cl)c(F)c(Cl)c1)C(=O)NC1(c2ccccn2)CC1  remaining binding (cell-free assay, competition with immobilised ligand; 1 µM): 100%
N[C@@H]1CCN(c2nccc(-c3cnn4ncccc34)n2)C1  remaining binding (binding; 1 µM): 100%
CCN1CCN(Cc2ccc(C(=O)Nc3ccc(C)c(Oc4ccc5c(c4)CC(=O)N5)c3)cc2C(F)(F)F)CC1  remaining binding (binding, competition with immobilised ligand; 1 µM): 100%
COc1ccnn2ncc(-c3ccnc(N(C)C)n3)c12  remaining binding (binding; 1 µM): 92%
O=C(NCC1CCOCC1)c1n[nH]cc1NC(=O)c1c(F)cccc1F  remaining binding (binding, competition with immobilised ligand; 1 µM): 71%
CCc1ccccc1C(=O)Nc1n[nH]c2c(C)c(F)c(C3C(C#N)=C(C)N(C)C(C)=C3C#N)cc12  remaining binding (cell-free assay, competition with immobilised ligand; 1 µM): 40%
COc1cnc(Nc2cccc(S(N)(=O)=O)c2)nc1N1CCN(c2ccccc2)C(=O)C1  remaining binding (binding, competition with immobilised ligand; 1 µM): 100%
Nc1ncc2c(n1)-c1c([nH]c3ccc(C#CC4CC4)cc13)CCCC2  remaining binding (binding, competition with immobilised ligand; 1 µM): 94%
Cc1cnn2ncc(-c3ccnc(N(C)C)n3)c2c1  remaining binding (binding; 1 µM): 100%
O=C(NCCCC1CCCCC1)c1ccc(CNC(=O)c2cnn(-c3ccccc3)c2C(F)(F)F)cc1  remaining binding (cell-free assay, competition with immobilised ligand; 0.1 µM): 100%
